Results taken from ChEMBL document CHEMBL2029337, “Synthesis and antimicrobial activities of structurally novel S,S'-bis(heterosubstituted) disulfides” (Bioorg Med Chem Lett, 2012).
In brackets after ≈: the same amount, converted by molar mass. Activity calls are given as the source filed them. The calls are words filed in the database; no cut-off is given here.

Columns and labels:
[1] = system: Escherichia coli; assay: Antibacterial activity against Escherichia coli K-12 […] by agar dilution method; format: functional, organism-based
[2] = Antibacterial activity against Francisella tularensis subspecies holarctica LVS after 48 hrs by broth dilution method; format: functional, Francisella tularensis subsp. holarctica LVS
[3] = system: Staphylococcus aureus; assay: Antibacterial activity against methicillin-resistant Staphylococcus aureus ATCC 43300 […] by agar dilution method; format: functional
[4] = system: Staphylococcus aureus; assay: Antibacterial activity against methicillin-susceptible Staphylococcus aureus ATCC 25923 […] by agar dilution method; format: functional
[5] = system: Bartonella sp.; assay: Antibacterial activity against Bartonella ssp. […] by agar dilution method; format: functional
[6] = system: Staphylococcus aureus; assay: Antibacterial activity against methicillin-resistant Staphylococcus aureus ATCC 43300 assessed as growth inhibition at 10 ug after 24 hrs by agar-diffusion assay in presence of cystine; format: functional, organism-based
[7] = system: Staphylococcus aureus; assay: Antibacterial activity against methicillin-resistant Staphylococcus aureus ATCC 43300 assessed as growth inhibition at 10 ug after 24 hrs by agar-diffusion assay in presence of iPrSSiPr; format: functional, organism-based
Procedure, shortened: (§1)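 Kirby-Bauer well diffusion on an MRSA lawn (0.5 McFarland suspension swabbed onto tryptic soy agar). Four test agents sat in wells equidistant from a centre well holding 1 mg of additive in DMSO; a DMSO-only centre well served as vehicle control. After overnight incubation at 37 °C, the inhibition zones were examined for size or shape change.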

[8] = system: Staphylococcus aureus; assay: Antibacterial activity against methicillin-resistant Staphylococcus aureus ATCC 43300 assessed as growth inhibition at 10 ug after 24 hrs by agar-diffusion assay in presence of CoA; format: functional, organism-based; procedure, shortened: as §1
[9] = system: Staphylococcus aureus; assay: Antibacterial activity against methicillin-resistant Staphylococcus aureus ATCC 43300 assessed as growth inhibition at 10 ug after 24 hrs by agar-diffusion assay in presence of lysine; format: functional, organism-based; procedure, shortened: as §1
[10] = system: Staphylococcus aureus; assay: Antibacterial activity against methicillin-resistant Staphylococcus aureus ATCC 43300 assessed as growth inhibition at 10 ug after 24 hrs by agar-diffusion assay in presence of valine; format: functional, organism-based; procedure, shortened: as §1
[11] = system: Staphylococcus aureus; assay: Antibacterial activity against methicillin-resistant Staphylococcus aureus ATCC 43300 assessed as growth inhibition at 10 ug after 24 hrs by agar-diffusion assay in presence of GSH; format: functional, organism-based; procedure, shortened: as §1
[12] = system: Staphylococcus aureus; assay: Antibacterial activity against methicillin-resistant Staphylococcus aureus ATCC 43300 assessed as growth inhibition at 10 ug after 24 hrs by agar-diffusion assay in presence of PPh3; format: functional, organism-based; procedure, shortened: as §1
[13] = system: Staphylococcus aureus; assay: Antibacterial activity against methicillin-resistant Staphylococcus aureus ATCC 43300 assessed as growth inhibition at 10 ug after 24 hrs by agar-diffusion assay in presence of glycine; format: functional, organism-based; procedure, shortened: as §1

| SMILES | Activity [1] | MIC [2] | MIC [3] | MIC [4] | Activity [5] | growth inhibition (GI) [6] | growth inhibition (GI) [7] | growth inhibition (GI) [8] | growth inhibition (GI) [9] | growth inhibition (GI) [10] | growth inhibition (GI) [11] | growth inhibition (GI) [12] | growth inhibition (GI) [13] |
| --- | --- | --- | --- | --- | --- | --- | --- | --- | --- | --- | --- | --- | --- |
| CC(COSSOCC(C)c1ccccc1)c1ccccc1 (racemic) | inactive | 8 µg/mL (≈ 23.9 µM) | 16 µg/mL (≈ 47.8 µM) | 16 µg/mL (≈ 47.8 µM) | inactive | – | – | – | – | – | – | – | – |
| CC[C@H](C)OSSO[C@@H](C)CC | inactive | 16 µg/mL (≈ 76.1 µM) | 32 µg/mL (≈ 152 µM) | 16 µg/mL (≈ 76.1 µM) | inactive | – | – | – | – | – | – | – | – |
| c1ccc(NSSNc2ccccc2)cc1 | inactive | 0.5 µg/mL (≈ 2.01 µM) | 4 µg/mL (≈ 16.1 µM) | 4 µg/mL (≈ 16.1 µM) | inactive | – | – | – | – | – | – | – | – |
| CCCCSSSSCCCC | inactive | 4 µg/mL (≈ 16.5 µM) | 32 µg/mL (≈ 132 µM) | 64 µg/mL (≈ 264 µM) | inactive | – | – | – | – | – | – | – | – |
| CCC(C)OSSOC(C)CC (centres undefined) | inactive | 16 µg/mL (≈ 76.1 µM) | 8 µg/mL (≈ 38 µM) | 16 µg/mL (≈ 76.1 µM) | inactive | – | – | – | – | – | – | – | – |
| CC(C)SSc1ccc([N+](=O)[O-])cc1 | – | – | – | – | – | inactive | Active | inactive | Active | Active | inactive | Active | Active |
| CC(C)SSSSC(C)C | inactive | 8 µg/mL (≈ 37.3 µM) | 32 µg/mL (≈ 149 µM) | 32 µg/mL (≈ 149 µM) | inactive | – | – | – | – | – | – | – | – |
| C[C@@H](c1ccccc1)N(Cc1ccccc1)SSN(Cc1ccccc1)[C@@H](C)c1ccccc1 | inactive | 16 µg/mL (≈ 33 µM) | 64 µg/mL (≈ 132 µM) | 16 µg/mL (≈ 33 µM) | inactive | – | – | – | – | – | – | – | – |
| CCC(C)SSSSC(C)CC (centres undefined) | inactive | 16 µg/mL (≈ 66 µM) | 64 µg/mL (≈ 264 µM) | 32 µg/mL (≈ 132 µM) | inactive | – | – | – | – | – | – | – | – |
| CCN(CC)SSN(CC)CC | inactive | 16 µg/mL (≈ 76.8 µM) | 2 µg/mL (≈ 9.6 µM) | 2 µg/mL (≈ 9.6 µM) | inactive | – | – | – | – | – | – | – | – |
| CCCCOSSOCCCC | inactive | 4 µg/mL (≈ 19 µM) | 8 µg/mL (≈ 38 µM) | 0.25 µg/mL (≈ 1.19 µM) | inactive | – | – | – | – | – | – | – | – |
| CCCCNSSNCCCC | inactive | 4 µg/mL (≈ 19.2 µM) | 32 µg/mL (≈ 154 µM) | 8 µg/mL (≈ 38.4 µM) | inactive | – | – | – | – | – | – | – | – |
| CN(C)SSN(C)C | inactive | 8 µg/mL (≈ 52.5 µM) | 0.5 µg/mL (≈ 3.28 µM) | 0.25 µg/mL (≈ 1.64 µM) | inactive | – | – | – | – | – | – | – | – |
| CCCOSSOCCC | inactive | 16 µg/mL (≈ 87.8 µM) | 32 µg/mL (≈ 176 µM) | 32 µg/mL (≈ 176 µM) | inactive | – | – | – | – | – | – | – | – |
| c1ccc(OSSOc2ccccc2)cc1 | inactive | 1 µg/mL (≈ 3.99 µM) | 2 µg/mL (≈ 7.99 µM) | 2 µg/mL (≈ 7.99 µM) | inactive | – | – | – | – | – | – | – | – |
| CCCSSSSCCC | inactive | 1 µg/mL (≈ 4.66 µM) | 32 µg/mL (≈ 149 µM) | 32 µg/mL (≈ 149 µM) | inactive | – | – | – | – | – | – | – | – |
| CC(C)[C@H]1CC[C@H](C)C[C@@H]1OSSO[C@H]1C[C@@H](C)CC[C@@H]1C(C)C | inactive | 4 µg/mL (≈ 10.7 µM) | 8 µg/mL (≈ 21.4 µM) | 8 µg/mL (≈ 21.4 µM) | inactive | – | – | – | – | – | – | – | – |
| O=C(O)c1cn(C2CC2)c2cc(N3CCNCC3)c(F)cc2c1=O [CIPROFLOXACIN] | – | 0.125 µg/mL (≈ 0.377 µM) | – | – | – | – | – | – | – | – | – | – | – |
| c1ccc(SSSSc2ccccc2)cc1 | inactive | 2 µg/mL (≈ 7.08 µM) | 8 µg/mL (≈ 28.3 µM) | 8 µg/mL (≈ 28.3 µM) | inactive | – | – | – | – | – | – | – | – |
| C[C@H](c1ccccc1)N(Cc1ccccc1)SSN(Cc1ccccc1)[C@H](C)c1ccccc1 | inactive | 16 µg/mL (≈ 33 µM) | 64 µg/mL (≈ 132 µM) | 16 µg/mL (≈ 33 µM) | inactive | – | – | – | – | – | – | – | – |
| CC(C)CN(CC(C)C)SSN(CC(C)C)CC(C)C | inactive | 1 µg/mL (≈ 3.12 µM) | 16 µg/mL (≈ 49.9 µM) | 16 µg/mL (≈ 49.9 µM) | inactive | – | – | – | – | – | – | – | – |
| CC(C)[C@@H]1CC[C@@H](C)C[C@H]1OSSO[C@@H]1C[C@H](C)CC[C@H]1C(C)C | inactive | 4 µg/mL (≈ 10.7 µM) | 16 µg/mL (≈ 42.7 µM) | 8 µg/mL (≈ 21.4 µM) | inactive | – | – | – | – | – | – | – | – |
| CC1CCC(C(C)C)C(OSSOC2CC(C)CCC2C(C)C)C1 (racemic) | inactive | 4 µg/mL (≈ 10.7 µM) | 16 µg/mL (≈ 42.7 µM) | 8 µg/mL (≈ 21.4 µM) | inactive | – | – | – | – | – | – | – | – |
| CCCNSSNCCC | inactive | 16 µg/mL (≈ 88.7 µM) | 4 µg/mL (≈ 22.2 µM) | 8 µg/mL (≈ 44.4 µM) | inactive | – | – | – | – | – | – | – | – |
| CC[C@@H](C)OSSO[C@H](C)CC | inactive | 16 µg/mL (≈ 76.1 µM) | 32 µg/mL (≈ 152 µM) | 16 µg/mL (≈ 76.1 µM) | inactive | – | – | – | – | – | – | – | – |
| CC(C)N(SSN(C(C)C)C(C)C)C(C)C | inactive | 32 µg/mL (≈ 121 µM) | 1 µg/mL (≈ 3.78 µM) | 2 µg/mL (≈ 7.56 µM) | inactive | – | – | – | – | – | – | – | – |
| C=CCN(CC=C)SSN(CC=C)CC=C | inactive | 16 µg/mL (≈ 62.4 µM) | 0.5 µg/mL (≈ 1.95 µM) | 1 µg/mL (≈ 3.9 µM) | inactive | – | – | – | – | – | – | – | – |
| CCC(C)NSSNC(C)CC (centres undefined) | inactive | 8 µg/mL (≈ 38.4 µM) | 16 µg/mL (≈ 76.8 µM) | 16 µg/mL (≈ 76.8 µM) | inactive | – | – | – | – | – | – | – | – |
| CC1(C)S[C@@H]2[C@H](NC(=O)Cc3ccccc3)C(=O)N2[C@H]1C(=O)O [PENICILLIN G] | – | – | 64 µg/mL (≈ 191 µM) | 0.25 µg/mL (≈ 0.748 µM) | – | Active | Active | Active | Active | Active | Active | Active | Active |
| CC(C)NSSNC(C)C | inactive | 2 µg/mL (≈ 11.1 µM) | 32 µg/mL (≈ 177 µM) | 32 µg/mL (≈ 177 µM) | inactive | – | – | – | – | – | – | – | – |
